Bioassay records: PubChem, The Scripps Research Institute Molecular Screening Center
PRMT1 FP inh = blocks human protein arginine methyltransferase 1; recombinant PRMT1, activity-based probe fluorescence polarization; 1.3% of 370,000 active; Q99873; inhibition, % at 2.79 µM;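 active = inhibition above about 21% made by adding two undisclosed values, limit read from the data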
E coli Lon inh = inhibitors of E. coli Lon protease | purified E. coli Lon protease, fluorescence polarization | 0.42% of 360,000 active | P0A9M0 | inhibition, % at 7.94 µM; in the data active = inhibition above about 13%, passing the limit was not always enough;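 note: 0% = enzyme with probe and DMSO and 100% = no enzyme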
Target sequence (P0A9M0 whole entry, looked up): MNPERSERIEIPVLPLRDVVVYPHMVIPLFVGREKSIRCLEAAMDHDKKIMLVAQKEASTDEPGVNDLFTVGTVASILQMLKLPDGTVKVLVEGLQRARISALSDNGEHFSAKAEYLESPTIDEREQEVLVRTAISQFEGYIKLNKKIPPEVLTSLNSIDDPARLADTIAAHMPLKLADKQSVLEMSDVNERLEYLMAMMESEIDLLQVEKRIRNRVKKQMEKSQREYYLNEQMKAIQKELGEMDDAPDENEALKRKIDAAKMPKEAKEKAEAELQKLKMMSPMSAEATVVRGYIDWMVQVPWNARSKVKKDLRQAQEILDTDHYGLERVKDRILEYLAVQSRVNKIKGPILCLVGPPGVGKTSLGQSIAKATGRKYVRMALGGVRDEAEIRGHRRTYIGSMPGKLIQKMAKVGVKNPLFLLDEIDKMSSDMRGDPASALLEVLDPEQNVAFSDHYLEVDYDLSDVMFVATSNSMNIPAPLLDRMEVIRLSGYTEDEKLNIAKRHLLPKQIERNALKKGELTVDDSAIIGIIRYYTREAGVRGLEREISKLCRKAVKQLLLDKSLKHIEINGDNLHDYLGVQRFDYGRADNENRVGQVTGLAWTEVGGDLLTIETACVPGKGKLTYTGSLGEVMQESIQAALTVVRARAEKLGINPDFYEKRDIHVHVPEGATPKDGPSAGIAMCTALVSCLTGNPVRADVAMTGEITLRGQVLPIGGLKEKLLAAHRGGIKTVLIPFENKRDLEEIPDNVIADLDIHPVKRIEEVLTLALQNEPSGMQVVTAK
GSTO1 counter = GSTO1 inhibition, counter-screen for RBBP9 inhibitors; recombinant GSTO1, activity-based probe fluorescence polarization; inhibition, % at 5.96 µM; 1.1% of 300,000 active;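 active = inhibition above the campaign mean inhibition plus 3 SD, cut at about 35% in these data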;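 note: 0% = GSTO1-1 with DMSO and 100% = wells lacking GSTO1-1 enzyme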
PAD4 FP inh = inhibitors of human PAD4 | Q9UM07 | recombinant PAD4, RCA probe fluorescence polarization | 0.41% of 330,000 active | inhibition, % at 6.36 µM;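 active = percent inhibition above a cutoff equal to the mean of all tested compounds plus 3 SD, cut at about 15% in these data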;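 note: 0% = PAD4 with RCA probe and DMSO and 100% = probe without PAD4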
TDP2 inh = TDP2 (human) inhibition, absorbance primary screen. O95551. 0.34% of 370,000 active. AID 720702. inhibition, % at 12.8 µM. recombinant TDP2, T5PNP hydrolysis, p-nitrophenol absorbance 415 nm;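 active = inhibition above the mean of all tested compounds plus 3 SD, set per campaign, cut at about 25% in these data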;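 note: 0% = DMSO with enzyme and 100% = buffer with substrate but no TDP2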
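Read-out basis: percent inhibition. System: recombinant human TDP2. Buffer or medium: Mg2+-containing Tris-HCl buffer, pH 7.5. Repeats: single replicate. Timing: reaction 2 h, 37 °C. Benchmarks: high control without enzyme, low control DMSO plus TDP2. Probe or stimulus: 5 mM T5PNP. Doses: 12.8 µM only. Measured by: epi absorbance of p-nitrophenol freed from T5PNP by hydrolysis.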
eLon confirm = E. coli Lon inhibition confirmation; shares compounds with E coli Lon inh; purified E. coli Lon, fluorescence polarization; inhibition, % at 7.94 µM; 31% of 1,400 active; AID 602230; in the data active = inhibition above about 16%;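 note: 0% = enzyme with probe and DMSO and 100% = no enzyme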
Numbers without * were called inactive; ! = a repeat was not active. The list is not random: actives were taken first. Their share in the collection is about 2.5%.

CCC(=O)NC(c1cccs1)c1ccc2cccnc2c1O (stereo unspecified) was read as PRMT1 FP inh 5, E coli Lon inh 21*, GSTO1 counter 3, PAD4 FP inh 6, TDP2 inh -8 and eLon confirm 1.
Screening COc1ccccc1NC(=O)CSc1c2c(nc3ccccc13)CCC2 returned PRMT1 FP inh 3, E coli Lon inh 11, GSTO1 counter -13, PAD4 FP inh 14 and TDP2 inh -4.
CC(C)n1c2ccccc2c2cc([N+](=O)[O-])ccc21 was read as PRMT1 FP inh 2, E coli Lon inh 56*, GSTO1 counter -1, PAD4 FP inh 0, TDP2 inh 0 and eLon confirm -10.
For O=C(C1CCC(=O)N(C2CC2)C1)N(CCO)Cc1ccccc1 (stereo unspecified) the results were PRMT1 FP inh -1, E coli Lon inh 47*, GSTO1 counter 3, PAD4 FP inh 2, TDP2 inh 1 and eLon confirm 0.
CCC(=O)N(Cc1ccc(C)cc1)Cc1cc2cc3c(cc2[nH]c1=O)OCO3 was read as PRMT1 FP inh 2, E coli Lon inh 21*, GSTO1 counter -3, PAD4 FP inh -4, TDP2 inh 3 and eLon confirm 4.
O=C(CC1CCCC1)Nc1cc(S(=O)(=O)N2CCOCC2)ccc1O was read as PRMT1 FP inh 4, E coli Lon inh 2, PAD4 FP inh 4 and TDP2 inh -9.
For Cc1ccc(-c2cc(-c3nnc(SCC(=O)N4c5ccccc5Sc5ccc(Cl)cc54)n3N)[nH]n2)cc1 the results were PRMT1 FP inh 2 and TDP2 inh -1.
For CCc1cc(C(=O)N/N=C/c2ccc(O)cc2)c2ccccc2n1 the results were PRMT1 FP inh 3, E coli Lon inh -2, GSTO1 counter 7, PAD4 FP inh 3 and TDP2 inh 6.
`COC(=O)C1=C(O)/C(=C\c2ccc(OCC(=O)Nc3ccccc3)cc2)N=C1C` gave PRMT1 FP inh 2, E coli Lon inh -6, GSTO1 counter 0, PAD4 FP inh -1 and TDP2 inh 6.
Oc1cc(CNC2CCCCC2)c(O)cc1CNC1CCCCC1 was read as PRMT1 FP inh 13, E coli Lon inh 45*, TDP2 inh 2 and eLon confirm 17*.
`CCOC(=O)c1c(C)[nH]c(=S)c(C#N)c1-c1ccc(OC)cc1` gave PRMT1 FP inh 13, E coli Lon inh -7, GSTO1 counter -10, PAD4 FP inh 2 and TDP2 inh -3.
Screening CCOc1ccc(NC(=O)CC2C(=O)Nc3ccccc3N2C(=O)c2ccccc2)cc1 (stereo unspecified) returned PRMT1 FP inh 8, E coli Lon inh 15*, GSTO1 counter 8, PAD4 FP inh -2, TDP2 inh -3 and eLon confirm 0.
For CCCCNc1nc2ccccc2n1CC(=O)Nc1c(C)cccc1CC the results were PRMT1 FP inh 1, E coli Lon inh 25*, GSTO1 counter -3, PAD4 FP inh -1, TDP2 inh 3 and eLon confirm -9.
Screening CCN1C(=O)c2ccccc2S(=O)c2ccc(C(=O)NCCN(CC(C)C)CC(C)C)cc21 (stereo unspecified) returned PRMT1 FP inh -3, E coli Lon inh 3, GSTO1 counter -2, PAD4 FP inh -5 and TDP2 inh -1.
CC(=O)c1ccc2noc(-c3ccc(F)cc3)c2c1 was read as PRMT1 FP inh 8, E coli Lon inh 16*, GSTO1 counter 8, PAD4 FP inh 0, TDP2 inh -2 and eLon confirm 58*.
`Cc1ccc(C2c3c(n[nH]c3C)C(=O)N2Cc2ccccc2)cc1` (stereo unspecified) gave PRMT1 FP inh -1 and TDP2 inh 4.
For CCOc1nc(Nc2cc(Cl)ccc2OC)nc(OCC)n1 the results were PRMT1 FP inh -3, E coli Lon inh -7, GSTO1 counter 11, PAD4 FP inh 3 and TDP2 inh 7.
CN(C)c1cc2c3ccccc3n(C)c2cc1N was read as PRMT1 FP inh 19, E coli Lon inh 41*, TDP2 inh -5 and eLon confirm 52*.
For Cc1nc(NC2CCCC2)c2nnn(Cc3ccccc3)c2n1 the results were PRMT1 FP inh -5 and TDP2 inh -9.
`COc1ccc(C(=O)NNC2=CC(=O)CC(C)(C)C2)cc1OC` gave PRMT1 FP inh 1, E coli Lon inh 17*, GSTO1 counter 6, PAD4 FP inh -3, TDP2 inh 2 and eLon confirm 1.
NC(=O)CSc1cn(Cc2cccc(F)c2)c2ccccc12 was read as PRMT1 FP inh 6, E coli Lon inh 26*, GSTO1 counter 0, PAD4 FP inh 2, TDP2 inh 0 and eLon confirm -9.
Screening COCCN(C(=O)C1=COCCO1)c1c(N)n(Cc2ccccc2)c(=O)[nH]c1=O returned PRMT1 FP inh -1, E coli Lon inh 28*, GSTO1 counter -1, PAD4 FP inh 1, TDP2 inh -9 and eLon confirm 7.
COc1cc(COCC(O)CN2CCN(CCN3C(=O)c4cccc5cccc(c45)C3=O)CC2)cc(OC)c1OC (stereo unspecified) was read as PRMT1 FP inh 4, E coli Lon inh 18*, GSTO1 counter -12, PAD4 FP inh -3, TDP2 inh 6 and eLon confirm 17*.
Screening COc1ccc(/C=C/C(=O)N2CCN(c3ccccn3)CC2)c(OC)c1OC returned PRMT1 FP inh -4, E coli Lon inh 62*, GSTO1 counter -1, PAD4 FP inh -1, TDP2 inh -18 and eLon confirm -5.
Screening O=S(=O)(c1ccc2c(c1)OCCO2)N1CCC(n2cnc3cc(F)ccc32)CC1 returned PRMT1 FP inh -3, E coli Lon inh 17*, GSTO1 counter 6, PAD4 FP inh -3, TDP2 inh 8 and eLon confirm -38.
NC(=O)C1CCN(C(=O)c2ccc(NS(=O)(=O)/C=C/c3ccccc3)cc2)CC1 was read as PRMT1 FP inh 5, E coli Lon inh -16 and TDP2 inh 0.
CC(=O)OCC(=O)Nc1ccc(C(C)=O)cc1 was read as PRMT1 FP inh 0, E coli Lon inh 28*, GSTO1 counter 12, PAD4 FP inh -3, TDP2 inh -2 and eLon confirm -9.
Screening CCOC(=O)C1(C)CCN1C(=O)CSc1ccccc1 (stereo unspecified) returned PRMT1 FP inh -1, E coli Lon inh -14 and TDP2 inh -2.
Screening CCN(CC(=O)Nc1c(F)cccc1F)C(=O)c1cc2ccccc2oc1=O returned PRMT1 FP inh 3, E coli Lon inh 23*, GSTO1 counter 10, PAD4 FP inh 0, TDP2 inh -16 and eLon confirm -2.
